In publication PMC10739243 (ACS Bio & Med Chem Au, 2023):
Residues, ends and D or L forms follow the SMILES beside them.

Tests used:
[1] = tested on: plasmid DNA (pDNA, 4.7 kb); assay type: binding
L929 cells [2] = assay: Cellular uptake of CF-labeled peptides by FACS; assay type: cell-based; settings: 10 μM CF-labeled peptide, 6 h incubation
How it was run: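 L929 cells grown in DMEM with 10% FBS and 1% penicillin-streptomycin, seeded at 50×10^4 cells/well, and cultured 24 h. Treated 6 h with 10 μM carboxyfluorescein-labelled peptide. Washed with PBS (10 mM, pH 7.4), detached with 0.25% trypsin, pellet washed three times with PBS, then analysed by flow cytometry.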

L929 cells [3] = assay: Cellular uptake mechanism by FACS; assay type: cell-based
pDNA = assay: DLS and ζ-potential of peptide/pDNA polyplex; assay type: physicochemical
How it was run: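 Plasmid was pEGFP-C2 (4.7 kb), isolated from E. coli DH5α, with purity checked by A260/A280. It was mixed with peptide (0–25 μM) in Tris-HCl (10 mM, pH 7.4). Hydrodynamic size was measured by dynamic light scattering in a 1 cm quartz cuvette, alongside ζ-potential.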

ctDNA = assay: Hoechst; assay type: binding; settings: Hoechst-bound ctDNA titrated with peptide, fluorescence at 460 nm
[4] = Polyplex stability against NaCl, agarose gel retardation; assay type: physicochemical; settings: pDNA condensed with 25 μM peptide, NaCl treatment

C[C@H](N)C(=O)N[C@@H](C)C(=O)N[C@@H](CCCCN)C(=O)N[C@@H](CCCCN)C(=O)N[C@@H](C)C(=O)N[C@@H](C)C(=O)N[C@@H](C)C(=O)N[C@@H](CCCCN)C(=O)N[C@@H](CCCCN)C(=O)N[C@@H](C)C(=O)N[C@@H](C)C(=O)N[C@@H](C)C(=O)N[C@@H](CCCCN)C(=O)N[C@@H](CCCCN)C(=O)N[C@@H](C)C(=O)N[C@@H](C)C(=O)N[C@@H](C)C(=O)N[C@@H](CCCCN)C(=O)N[C@@H](CCCCN)C(=O)N[C@@H](C)C(N)=O [Ku-A4] (H-AAKKAAAKKAAAKKAAAKKA-NH2; N-terminus assumed)
peptide concentration for complete condensation of DNA (gel) [1]: 3 µM
cell penetration efficacy (cellular uptake, FACS) (L929 cells [2]): superior cell penetration ability
inhibition of cellular uptake by macropinocytosis inhibitor amiloride (L929 cells [3]): 48%
reduction of peptide uptake by energy depletion with NaN3 (L929 cells [3]; 0.1% NaN3 pre-incubated 1 h before peptide): 38%
cellular uptake at 4 °C (reduced to) (L929 cells [3]; 1 h pre-incubation at 4 °C then peptide 6 h at 4 °C): 18%
size of polyplex at higher peptide concentrations (pDNA; DLS, pDNA in Tris-HCl 10 mM pH 7.4, higher peptide concentrations (up to 25 μM)): 140 nm
ζ-potential of polyplex at 25 μM peptide (pDNA; DNA 200 ng/mL, 25 μM peptide): +16.4 mV
peptide concentration for complete Hoechst displacement (ctDNA): 10 µM
NaCl concentration at which polyplex starts disassembling [4]: 250 mM
